Results: ChEMBL document CHEMBL4616631, “Design, synthesis and evaluation of phthalide alkyl tertiary amine derivatives as promising acetylcholinesterase inhibitors with high potency and selectivity against Alzheimer's disease” (Bioorg Med Chem, 2020)
Activity calls are given as the source filed them. The calls are words filed in the database; no cut-off is given here.

Tests used:
[1] = target: Amyloid-beta precursor protein (Homo sapiens) (UniProt P05067); test: Inhibition of HFIP-pretreated self-induced amyloid beta (1 to 42) (unknown origin) aggregation at 25 uM measured after 24 hrs by ThT fluorescence assay relative to control
Procedure, shortened: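 Aβ1-42 was pretreated in HFIP for 24 h at room temperature, dried, and dissolved in DMSO to a 200 µM stock. Aβ (25 µM) was incubated with compound (25 µM) at 37 °C for 24 h. ThT was added at 5 µM in glycine-NaOH, pH 8.5. Fluorescence ex 446/em 490 nm, background-subtracted; inhibition = (1−IFi/IFc)×100. Triplicate.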

[2] = Antioxidant activity assessed as trolox equivalent of AAPH-induced radical scavenging activity at 5 uM preincubated for 15 mins followed by AAPH addition measured every min for 90 mins by ORAC-FL assay; assay type: functional
Procedure, shortened: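 ORAC-FL in 75 mM phosphate buffer, pH 7.4. Sample at 5 µM was preincubated with fluorescein (150 nM final) for 15 min at 37 °C, then AAPH was added (12 mM final). Fluorescence (ex 485/em 535 nm) was read every minute for 90 min. […] Triplicate, at least three independent assays.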

[3] = target: Acetylcholinesterase (Electrophorus electricus) (UniProt O42275); test: Inhibition of Electrophorus electricus AChE at 50 uM using […] as substrate incubated for 15 mins by Ellman's method relative to control
Procedure, shortened: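 Eel AChE (0.05 U/mL final) with acetylthiocholine iodide 1 mM and DTNB 0.2% in […] pH 8.0, 37 °C 15 min (modified Ellman); absorbance at 412 nm. Three independent experiments, each in triplicate.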

[4] = target: Butyrylcholinesterase (BuChE) (Rattus norvegicus, UniProt Q9JKC1); test: Inhibition of BuChE in rat serum at 50 uM using S-butylthiocholine iodide as substrate by Ellman's method relative to control; assay type: cell-free; conditions: probe S-butylthiocholine iodide
Procedure, shortened: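 Rat serum (25%) as BuChE source, S-butylthiocholine iodide 1 mM, DTNB 0.2%, in 0.1 mM phosphate buffer pH 7.4, 37 °C 15 min (modified Ellman); absorbance change at 405 nm. Three independent experiments, each in triplicate.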

Mus musculus [5] = test: (§1) Antialzheimer activity in scopolamine-induced Kunming mouse model of memory impairment assessed as decrease in number of electric shock at 5 mg/kg/day, ig for 7 days followed by training trial at 1 hr post dose on day 6 and subsequent scopolamine challenge at 30 mins post training trial and measured post last dose by step-down passive avoidance test; assay type: functional, organism-based
Procedure, shortened: (§2)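 Kunming mice, 18-22 g, male and female in half, 8 per group. Dosed i.g. once daily for 7 days, vehicle 0.5% CMC-Na. Day-6 training came 1 h after dosing: a 50 V, 5 s foot shock on stepping down from the platform, in a 5 min trial. Scopolamine 2.0 mg/kg i.p. followed 30 min later; control mice got none. Step-down latency and number of shocks were counted over 5 min in the test trial 24 h after training. Mean ± SEM.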

Mus musculus [6] = test: as §1, with “increase” for “decrease”, “latency time” for “number of electric shock”; assay type: functional, organism-based; procedure, shortened: as §2

Chain of Acetylcholinesterase (Electrophorus electricus) (O42275 24-633 limits assumed): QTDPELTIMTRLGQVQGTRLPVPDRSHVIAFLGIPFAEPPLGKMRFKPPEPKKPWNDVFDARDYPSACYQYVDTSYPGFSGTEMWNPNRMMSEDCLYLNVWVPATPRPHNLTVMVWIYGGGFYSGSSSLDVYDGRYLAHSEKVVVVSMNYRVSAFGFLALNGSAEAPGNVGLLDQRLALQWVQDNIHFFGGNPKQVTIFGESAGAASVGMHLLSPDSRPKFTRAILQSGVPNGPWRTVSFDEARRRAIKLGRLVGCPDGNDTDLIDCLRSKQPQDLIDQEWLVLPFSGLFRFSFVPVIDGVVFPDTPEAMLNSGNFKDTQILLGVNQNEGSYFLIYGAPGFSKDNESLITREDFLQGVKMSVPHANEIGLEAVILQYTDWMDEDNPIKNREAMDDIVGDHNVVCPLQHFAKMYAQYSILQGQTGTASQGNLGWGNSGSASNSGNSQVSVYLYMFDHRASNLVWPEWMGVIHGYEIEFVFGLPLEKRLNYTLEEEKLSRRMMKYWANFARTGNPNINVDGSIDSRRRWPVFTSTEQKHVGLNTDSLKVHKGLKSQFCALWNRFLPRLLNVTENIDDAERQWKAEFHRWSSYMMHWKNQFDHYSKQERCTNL
Chain of Amyloid-beta precursor protein (Homo sapiens) (P05067 whole entry): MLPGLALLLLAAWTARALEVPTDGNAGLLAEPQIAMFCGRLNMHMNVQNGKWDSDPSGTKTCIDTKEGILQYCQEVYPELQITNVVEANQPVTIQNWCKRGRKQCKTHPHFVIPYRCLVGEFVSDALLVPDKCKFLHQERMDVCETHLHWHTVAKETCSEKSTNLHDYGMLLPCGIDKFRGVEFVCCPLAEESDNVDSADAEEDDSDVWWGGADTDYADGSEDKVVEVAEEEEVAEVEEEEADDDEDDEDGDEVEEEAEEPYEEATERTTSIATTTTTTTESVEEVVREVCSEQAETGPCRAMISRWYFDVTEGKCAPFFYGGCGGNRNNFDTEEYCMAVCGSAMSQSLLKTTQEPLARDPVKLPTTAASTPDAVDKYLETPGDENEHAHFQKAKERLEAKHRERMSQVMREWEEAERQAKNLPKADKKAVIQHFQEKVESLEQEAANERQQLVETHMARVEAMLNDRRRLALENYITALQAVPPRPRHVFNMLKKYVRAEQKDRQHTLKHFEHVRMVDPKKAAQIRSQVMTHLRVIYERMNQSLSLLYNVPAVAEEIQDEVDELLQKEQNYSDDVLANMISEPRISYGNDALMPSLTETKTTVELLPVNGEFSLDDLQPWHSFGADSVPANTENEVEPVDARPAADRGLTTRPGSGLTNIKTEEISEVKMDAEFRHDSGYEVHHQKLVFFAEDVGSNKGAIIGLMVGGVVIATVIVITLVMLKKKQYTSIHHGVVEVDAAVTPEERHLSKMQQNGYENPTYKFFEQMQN
Chain of Butyrylcholinesterase (BuChE) (Q9JKC1 whole entry): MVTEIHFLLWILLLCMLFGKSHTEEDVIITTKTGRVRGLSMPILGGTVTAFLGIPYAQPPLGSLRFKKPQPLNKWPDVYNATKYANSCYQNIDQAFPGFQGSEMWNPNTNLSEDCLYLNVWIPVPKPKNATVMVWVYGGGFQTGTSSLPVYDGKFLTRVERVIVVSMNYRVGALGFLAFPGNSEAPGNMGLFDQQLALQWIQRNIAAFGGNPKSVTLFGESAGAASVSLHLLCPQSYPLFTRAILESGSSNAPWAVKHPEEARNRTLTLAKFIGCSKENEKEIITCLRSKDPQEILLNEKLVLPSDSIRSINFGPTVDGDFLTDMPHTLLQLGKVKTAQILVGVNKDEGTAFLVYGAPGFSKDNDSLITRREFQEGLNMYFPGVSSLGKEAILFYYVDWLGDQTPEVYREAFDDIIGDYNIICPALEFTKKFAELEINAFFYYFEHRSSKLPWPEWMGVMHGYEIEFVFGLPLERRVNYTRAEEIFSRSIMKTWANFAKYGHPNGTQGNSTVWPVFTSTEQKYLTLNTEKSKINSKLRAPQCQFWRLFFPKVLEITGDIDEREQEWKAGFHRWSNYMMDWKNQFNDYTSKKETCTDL

SMILES	inhibition [1] [%]	Activity [2] [µMequiv/µM]	inhibition [3] [%]	inhibition at 50 µM [4] [%]	Activity (Mus musculus [5])	Activity (Mus musculus [6])
CCCCC1OC(=O)c2ccccc21 (racemic) [RAC-3-N-BUTYLPHTHALIDE]	< 5	0.21	< 5	2.67	–	–
COc1cc2c(cc1OC)C(=O)C(CC1CCN(Cc3ccccc3)CC1)C2 (stereo unspecified)	–	–	–	–	inactive	inactive
